The text below walks through data of ChEMBL document CHEMBL1124246, “Evaluation of the side arm of (naphthylvinyl)pyridinium inhibitors of choline acetyltransferase” (J Med Chem, 1988).

One experiment has as its target T1, Acetylcholinesterase (Rattus norvegicus, UniProt P37136).
T1 sequence (P37136 whole entry): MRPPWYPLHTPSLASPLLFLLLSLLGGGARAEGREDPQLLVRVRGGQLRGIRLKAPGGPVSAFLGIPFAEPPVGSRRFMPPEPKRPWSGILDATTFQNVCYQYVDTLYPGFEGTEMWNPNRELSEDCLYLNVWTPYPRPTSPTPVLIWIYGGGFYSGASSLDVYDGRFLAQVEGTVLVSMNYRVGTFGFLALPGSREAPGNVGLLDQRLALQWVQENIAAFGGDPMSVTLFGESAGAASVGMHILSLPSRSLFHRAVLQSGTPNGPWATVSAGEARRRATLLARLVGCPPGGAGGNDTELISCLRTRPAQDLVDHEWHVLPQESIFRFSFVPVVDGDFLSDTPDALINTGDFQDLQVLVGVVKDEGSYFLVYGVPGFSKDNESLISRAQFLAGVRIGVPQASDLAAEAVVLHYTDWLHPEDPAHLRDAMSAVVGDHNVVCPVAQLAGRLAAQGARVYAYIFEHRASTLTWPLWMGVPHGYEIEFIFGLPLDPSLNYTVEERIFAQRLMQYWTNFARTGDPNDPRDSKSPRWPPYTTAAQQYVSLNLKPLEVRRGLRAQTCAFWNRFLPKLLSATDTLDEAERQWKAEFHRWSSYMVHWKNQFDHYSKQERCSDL
The experiment can be described thus: Inhibition of acetylcholinesterase (AChE) activity. The note with it: read-out: I50.

Experiment [1] in a line: Degree of specificity expressed as the ratio of I50 of AChE to I50 of ChAT. A digest of the protocol:
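Ratio of AChE I50 to ChAT I50. ChAT: partially purified rat brain enzyme, 3 min at 37 °C, 0.1 mM [14C]acetyl-CoA, 5 mM choline. AChE: commercial enzyme, 10 min at 37 °C, [14C]acetylcholine, 1% Triton-X. Radiometric read-out for both; inhibitors tested 10^-3–10^-8 M.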

For experiment [2], the target named is T2, Choline O-acetyltransferase (Rattus norvegicus, UniProt P32738).
T2 sequence (P32738 whole entry): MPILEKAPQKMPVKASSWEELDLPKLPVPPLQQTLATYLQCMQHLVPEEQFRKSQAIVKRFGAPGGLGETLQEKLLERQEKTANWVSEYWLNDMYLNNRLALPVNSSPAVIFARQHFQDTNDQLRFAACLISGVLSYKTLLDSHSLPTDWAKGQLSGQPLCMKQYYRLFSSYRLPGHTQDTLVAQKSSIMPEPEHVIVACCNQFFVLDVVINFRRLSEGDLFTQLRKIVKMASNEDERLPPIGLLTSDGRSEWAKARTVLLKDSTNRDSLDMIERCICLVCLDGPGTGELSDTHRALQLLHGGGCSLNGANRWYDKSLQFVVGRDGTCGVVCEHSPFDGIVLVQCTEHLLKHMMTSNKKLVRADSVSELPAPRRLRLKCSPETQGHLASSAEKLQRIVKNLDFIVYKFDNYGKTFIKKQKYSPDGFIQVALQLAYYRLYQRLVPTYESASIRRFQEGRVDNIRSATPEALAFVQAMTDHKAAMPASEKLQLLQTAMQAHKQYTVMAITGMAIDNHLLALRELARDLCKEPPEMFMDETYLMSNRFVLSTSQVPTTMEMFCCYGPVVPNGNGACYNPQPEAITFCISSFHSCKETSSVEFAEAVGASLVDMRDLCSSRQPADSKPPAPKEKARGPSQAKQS
As to the kind of experiment: (§1) Inhibition of choline acetyltransferase (ChAT) activity. The note with it: read-out: I50.

For experiment [3], the target named is T3, Acetylcholinesterase (Rattus norvegicus) (UniProt P37136).
T3 sequence (whole entry): T1 sequence (P37136 whole entry)

For experiment [4], the target named is T2, Choline O-acetyltransferase. The experiment is described as §1. The note with it: read-out: I50. The procedure, abridged: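 Rat brain enzyme, partially purified (through CM-Sephadex batch elution), stored -20 °C, diluted for linear kinetics. Radiolabelled product counted by scintillation. Inhibitors tested 10^-3–10^-8 M; I50 reported.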
This is another data set of the same source.

In experiment [5] the target is T4, Choline O-acetyltransferase (Rattus norvegicus) (UniProt P32738).
T4 sequence (whole entry): T2 sequence (P32738 whole entry)
As to the kind of experiment: Inhibition of choline acetyltransferase (ChAT) activity; NI is no inhibition observed up to 0.001 M.

The structures appear in SMILES notation. Activity calls are given as the source filed them. The calls are words filed in the database; no cut-off is given here.

With `NC(=O)C[n+]1ccc(/C=C/c2cccc3ccccc23)cc1`, the results for the IC50 (at Acetylcholinesterase; in experiment [2]) were 80 µM and 0.27 µM, respectively. Besides, the Ratio in experiment [1] is 296.
For the molecule `O=C(CBr)C[n+]1ccc(/C=C/c2cccc3ccccc23)cc1`, the IC50 at Acetylcholinesterase is 40 µM; in experiment [2], 10 µM. The Ratio in experiment [1] was 4.
The corresponding values for `CCOC(=O)C[n+]1ccc(/C=C/c2cccc3ccccc23)c(C)c1` are 10 µM, 1.2 µM and 8.
Taken in the same sequence, the figures for `CCC[n+]1ccc(/C=C/c2cccc3ccccc23)cc1` were 17.5 µM, 0.19 µM and 92.
The corresponding values for `CCCCCCC(C)OC(=O)CC(=O)C[n+]1ccc(/C=C/c2cccc3ccccc23)cc1` (stereo not given) are 350 µM, 50 µM and 7.
Take `C[n+]1ccc(/C=C/c2cccc3ccccc23)cc1`: the IC50 was 30 µM on Acetylcholinesterase and 0.39 µM in experiment [2]. Also, in experiment [1], the Ratio stood at 77.
The corresponding values for `CCCC[n+]1ccc(/C=C/c2cccc3ccccc23)cc1` are 3.9 µM, 0.37 µM and 11.
Take `O=C(O)C[n+]1ccc(/C=C/c2cccc3ccccc23)cc1`: the Ratio in experiment [1] was greater than 22. In addition, in experiment [2], the IC50 worked out at 46 µM. Also, the I50 result in experiment [3] was “inactive”.
As for `CCNC(=O)NC(=O)C[n+]1ccc(/C=C/c2cccc3ccccc23)cc1`, the IC50 at Acetylcholinesterase turned out to be 130 µM; in experiment [2], 3.9 µM. In addition, the Ratio in experiment [1] is 33.
As for `NCCC[n+]1ccc(/C=C/c2cccc3ccccc23)cc1`, the values for the IC50 (on Acetylcholinesterase; in experiment [2]) were 220 µM and 5.3 µM, respectively. For the same molecule, the Ratio in experiment [1] worked out at 42.
Taken in the same sequence, the figures for `O=C(O)CC[n+]1ccc(/C=C/c2cccc3ccccc23)cc1` were 1000 µM, 40 µM and 25.
Consider `CCOC(=O)C(C(=O)OCC)[n+]1ccc(/C=C/c2cccc3ccccc23)cc1`, for which the results for the IC50 (on Acetylcholinesterase; in experiment [2]) were 500 µM and 21 µM, respectively. Further, the Ratio in experiment [1] was found to be 24.
For `Cc1c[n+](CCN)ccc1/C=C/c1cccc2ccccc12`, the values for the IC50 (at Acetylcholinesterase; in experiment [2]) were 30 µM and 5 µM, respectively. In addition, in experiment [1], the Ratio stood at 6.
On to `CC(=O)C[n+]1ccc(/C=C/c2cccc3ccccc23)cc1`, for which the IC50 on Acetylcholinesterase turned out to be 31 µM; in experiment [2] it was 3.7 µM. Also, the Ratio in experiment [1] is 8.
As for `CCNC(=O)NC(=O)CBr`, in experiment [4], the IC50 was determined as 250 µM. Further, the I50 result in experiment [3] was “inactive”.
`Cc1cnccc1/C=C/c1cccc2ccccc12`: in experiment [1], the Ratio was greater than 25. In experiment [2], the IC50 turned out to be 40 µM. Further, in experiment [3], the I50 result was “inactive”.
Consider `Cc1c[n+](CC(N)=O)ccc1/C=C/c1cccc2ccccc12`, for which the IC50 on Acetylcholinesterase amounted to 45 µM; in experiment [2] it was 0.34 µM. Moreover, the Ratio in experiment [1] was determined as 132.
On to `NC(=O)NC(=O)C[n+]1ccc(/C=C/c2cccc3ccccc23)cc1`, for which the IC50 at Acetylcholinesterase turned out to be 140 µM; in experiment [2] it was 3.7 µM. Further, in experiment [1], the Ratio came to 38.
Take `NC(=O)NC(=O)CBr`: the IC50 in experiment [4] worked out at 130 µM. Besides, in experiment [3], the I50 entry is “inactive”.
Turning to `C[N+]1=CC=NC1/C=C/c1cccc2ccccc12` (stereo not given), at Acetylcholinesterase, the IC50 was 51 µM. The I50 result in experiment [5] is “inactive”.
Take `O=C(CO)C[n+]1ccc(/C=C/c2cccc3ccccc23)cc1`: in experiment [1], the Ratio is greater than 200. Besides, the IC50 in experiment [2] was determined as 3 µM.
In the case of `CCOC(=O)C[n+]1ccc(/C=C/c2cccc3ccccc23)cc1`, the values for the IC50 (at Acetylcholinesterase; in experiment [2]) were 32 µM and 1 µM, respectively. Further, the Ratio in experiment [1] amounted to 32.
Taken in the same sequence, the figures for `Cc1c[n+](CCC(=O)O)ccc1/C=C/c1cccc2ccccc12` were 750 µM, 45 µM and 17.
Taken in the same sequence, the figures for `OCCC[n+]1ccc(/C=C/c2cccc3ccccc23)cc1` were 36 µM, 1.3 µM and 28.
As for `OCC[n+]1ccc(/C=C/c2cccc3ccccc23)cc1`, the IC50 at Acetylcholinesterase was found to be 68 µM; in experiment [2], 1.7 µM. The Ratio in experiment [1] is 40.
`NCC[n+]1ccc(/C=C/c2cccc3ccccc23)cc1`: the IC50 at Acetylcholinesterase was 64 µM; in experiment [2], 3.9 µM. Moreover, the Ratio in experiment [1] turned out to be 16.
Turning to `C(=C\c1cccc2ccccc12)/c1ccncc1`, the Ratio in experiment [1] is greater than 26. Also, in experiment [2], the IC50 stood at 38 µM. For the same molecule, the I50 entry in experiment [3] is “inactive”.
Consider `Cc1c[n+](CCO)ccc1/C=C/c1cccc2ccccc12`, for which the IC50 was 27 µM on Acetylcholinesterase and 1.7 µM in experiment [2]. The Ratio in experiment [1] is 16.
